High-throughput results (PubChem)
M5 ag: human M5 muscarinic receptor agonists, primary screen, CHO-K1 cells, Fluo-8 calcium fluorescence. Muscarinic acetylcholine receptor M5 (Homo sapiens), P08912. CHO-K1 hM5 cells; 0% DMSO wells, 100% maximal acetylcholine response. activation, % at 3 µM. 360,000 tested, 0.19% active. AID 624037, 2012;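 active = activation above the run's mean over test compounds plus 3 SD, cut at about 23% in these data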;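 also: signal is peak over basal fluorescence ratio across the kinetic read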
Target sequence (P08912 whole entry, looked up): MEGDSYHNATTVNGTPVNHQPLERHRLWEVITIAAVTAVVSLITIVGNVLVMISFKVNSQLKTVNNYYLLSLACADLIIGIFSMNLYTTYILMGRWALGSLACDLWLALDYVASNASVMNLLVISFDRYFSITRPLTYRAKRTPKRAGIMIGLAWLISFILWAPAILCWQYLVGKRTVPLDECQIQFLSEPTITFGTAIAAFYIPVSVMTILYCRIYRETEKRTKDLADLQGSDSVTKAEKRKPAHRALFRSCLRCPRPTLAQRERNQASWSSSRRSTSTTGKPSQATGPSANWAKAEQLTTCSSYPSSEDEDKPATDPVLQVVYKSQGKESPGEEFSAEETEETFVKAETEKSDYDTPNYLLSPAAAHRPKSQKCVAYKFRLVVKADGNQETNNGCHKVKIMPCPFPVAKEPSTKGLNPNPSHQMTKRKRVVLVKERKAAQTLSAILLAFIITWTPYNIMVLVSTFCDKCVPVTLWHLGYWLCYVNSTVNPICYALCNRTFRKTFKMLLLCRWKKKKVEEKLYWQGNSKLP
M4 antag: human M4 muscarinic receptor antagonists, primary screen, CHO cells, Fluo-8 calcium fluorescence; Muscarinic acetylcholine receptor M4 (Homo sapiens), P08173; CHO-hM4 cells, ACh EC80; inhibition, % at 3 µM; 360,000 tested, 0.73% active;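 active = inhibition above its plate's cutoff, the mean inhibition of sample wells plus 3 SD, cut at about 27% in these data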;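 also: 0% = acetylcholine EC80 with DMSO and 100% = DMSO without agonist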
M4 ag: human M4 muscarinic receptor agonists, primary screen, CHO-K1 cells, Fluo-8 calcium fluorescence. Muscarinic acetylcholine receptor M4 (Homo sapiens), P08173. CHO-K1 hM4/Gqi5; vehicle 0%, full acetylcholine response 100%. activation, % at 3 µM. 360,000 tested, 0.14% active. AID 624127, 2012;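 active = activation above the run mean over all test wells plus 3 SD, cut at about 32% in these data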;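 also: peak over basal fluorescence ratio per well then scaled between controls; 0% = DMSO wells and 100% = acetylcholine at EC100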
CHRM5 antagonist: human M5 muscarinic receptor antagonists, primary screen, CHO cells, Fluo-8 calcium fluorescence; Muscarinic acetylcholine receptor M5 (Homo sapiens), P08912; CHO-hM5 cells, ACh EC80; inhibition, % at 3 µM; 360,000 tested, 0.59% active; AID 624040, 2012;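 active = inhibition above a per-plate cutoff, the mean of that plate's test compounds plus 3 SD, cut at about 27% in these data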;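 also: 0% = acetylcholine EC80 with DMSO and 100% = DMSO without agonist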
M4 PAM: human M4 muscarinic receptor positive allosteric modulators, primary screen, CHO-K1 cells, Fluo-8 calcium fluorescence; CHO-K1 hM4/Gqi5, ACh EC20; 0% = ACh EC20, 100% = maximal ACh; activation, % at 3 µM; AID 624126, 2012; Muscarinic acetylcholine receptor M4 (Homo sapiens), P08173; 360,000 tested, 0.4% active;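 active = activation above its plate's cutoff, the mean activation of sample wells plus 3 SD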
M5 PAM: human M5 muscarinic receptor positive allosteric modulators, primary screen, CHO-K1 cells, Fluo-8 calcium fluorescence; activation, % at 3 µM; AID 624038, 2012; 360,000 tested, 0.3% active; CHO-K1 hM5, ACh EC20 PAM; 0% = ACh EC20, 100% = ACh EC100;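 active = activation above the run cutoff, the mean activation of all test compounds plus 3 SD, cut at about 18% in these data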
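Test system: CHO-K1 hM5 cells / Doses: single-point, 3 µM nominal / Times: Post-acetylcholine fluorescence recording 140 s / Technique: Fluo-8 calcium fluorescence / Measure: Max/basal fluorescence ratio as % of EC20–EC100 ACh window / Benchmarks: low control EC20 acetylcholine (0%), high control EC100 acetylcholine (100%) / Replicates: one well per compound, no replicates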
* = called active by the depositor. The list is not random: actives were taken first. Their share in the collection is about 1.8%.

SMILES	M5 ag	M4 antag	M4 ag	CHRM5 antagonist	M4 PAM	M5 PAM
O=C(CN1CCCCCC1)N1c2ccccc2Sc2ccccc21	-14	94*	-1	94*	-22	-34
OC[C@@H]1CN(Cc2ccc3c(c2)OCO3)C[C@H](n2cnc3c(NCc4ccc(F)cc4)ncnc32)O1	7	-9	12	-5	2	-4
COc1ccc(CN(C)C(=O)c2cc(-c3ccccc3)nc3ccc(C)cc23)c(OC)c1	3	31*	14	18	-9	-16
CC(=O)Nc1nc(-c2cccc3ccccc23)cs1	-5	-10	-1	-17	-6	15
c1ccc2c(c1)ncn2CCN1CCCCC1	-6	-11	0	-11	0	20*
COc1ccc(NC(=S)N(CCCN2CCCCC2)Cc2cccs2)cc1	-7	40*	3	12	-38	-18
COc1ccc(S(=O)(=O)N(CC(=O)NCCC(C)C)c2ccccc2)cc1OC	-3	-18	3	-8	25*	12
CN(C)S(=O)(=O)c1ccc(C(=O)Nc2ccc(CN3CCCC3)cc2)cc1	-7	69*	1	6	-18	-8
O=C(N/N=C\c1ccc(Sc2ccccn2)o1)c1cccc(Br)c1	0	-8	6	-1	7	-7
O=C(NCCO)C(=O)NCC1OCCCN1S(=O)(=O)c1cc(F)ccc1F (configuration not stated)	-2	-2	0	4	2	-8
OCC[C@@H]1C[C@H](O)[C@@H](O)[C@@]2(OCCCc3cc(C(F)(F)F)ccc32)O1	4	-2	1	6	8	-7
COc1ccc(-c2nc3c(Br)c(N)c(Br)cc3o2)cc1	-2	27*	1	-1	29*	10
c1ccc(CCNc2ccnc3cc4ccccc4cc23)cc1	-5	21	10	36*	-16	-33
COC(=O)c1ccc2nc(-c3ccccc3)c(Cc3cccc(F)c3)n2c1	-6	8	-1	10	0	-24
COc1cccc(N=Nc2c(N)[nH]n3c(=O)c4c(nc23)CCCC4)c1	-3	3	10	23	-8	-12
C=C1C2=C(C(=O)N1OC)[C@@H](O)[C@@](C)(O)[C@@H](CCCCC)O2	1	-17	0	-5	22*	5
COc1ccc(C2CC3(CC(C)(C)NC(SC)=N3)Oc3cc(O)cc(C)c32)cc1 (configuration not stated)	5	-7	49*	1	-8	-8
CC1=C(C(=O)N(C(C)C)C(C)C)CC(CC(=O)NC2CC2)C(=O)N1CCC1=CCCCC1 (configuration not stated)	3	1	1	1	3	11
C=CCc1cccc(/C=N/n2cnnc2)c1O	2	13	1	-2	41*	0
CC(C)n1nc(C(=O)OCC(=O)N2CC(=O)Nc3ccccc32)c2ccccc2c1=O	3	-17	2	2	20*	3
CC(=O)Nc1ccc(CNc2nc(NCC3CC3)nc3ccsc23)cc1	-2	-11	3	-8	-1	1
O=C(NCC(c1ccco1)N1CCCC1)c1cc(S(=O)(=O)N2CCOCC2)ccc1Cl (configuration not stated)	-3	6	-1	2	-6	7
CCC(C)(C)n1nnnc1C(c1ccc(C)cc1)N1CCN(C(=O)c2ccco2)CC1 (configuration not stated)	-8	-26	3	-10	9	35*
COP(=O)(OC)OC(C(=O)c1ccccc1)c1ccccc1 (configuration not stated)	-1	13	0	4	-6	4
C/C(=N/NC(=O)C1CC1(c1ccccc1)c1ccccc1)c1ccco1 (configuration not stated)	0	9	-1	2	-4	-1
SMILES	M5 ag	M4 antag	M4 ag	CHRM5 antagonist	M4 PAM	M5 PAM
COc1ccc(C(=O)/C=C/c2ccc(N(C)C)cc2)c(OC)c1	146*	36*	114*	52*	-17	-30
COc1ccc2[nH]c3c(c2c1)CCN1C(=O)C(CC(=O)NCc2cccc(C(F)(F)F)c2)C[C@H](C(=O)N2CCCCC2)[C@@]31CCc1ccccc1 (some centres not stated)	1	0	0	-1	8	10
CCC(=O)Nn1cnc2c(c1=O)C1(CCCCC1)Cc1ccccc1-2	-2	1	3	-7	8	18*
O=C(CCC(=O)N1CCN(c2ccc(F)cc2)CC1)c1ccc(Cl)cc1	1	-8	7	3	-5	-5
CCc1c(C)nc2ncnn2c1NCCc1ccc(OC)c(OC)c1	1	-2	3	13	-2	-6
O=C(NCCN1CCOCC1)c1ccc2c(c1)N(Cc1ccccc1F)C(=O)CS2	-15	47*	0	1	-17	-8
COC(=O)c1ccc(CNC(=O)COC(=O)c2cccs2)cc1	2	3	2	18	-1	-8
CC(=O)c1cccc(S(=O)(=O)N2CCC(C(=O)O)(c3ccccc3)CC2)c1	-3	-31	0	2	16*	-2
CCN(CC)CCNC(=O)Cn1ncc2ccccc2c1=O	8	0	0	-11	18	20*
Cc1ccc(-c2csc(NC(=O)c3ccc(-c4ccccc4)cc3)n2)o1	8	40*	9	16	-10	-6
CCC1(c2ccc(OC)cc2)NC(=O)N(CC(=O)N2CCc3ccccc32)C1=O (configuration not stated)	39*	-2	19	5	-1	-7
CC(C)C(=O)N1CCCC1(C)C(=O)N(C)Cc1cccc2ccccc12 (configuration not stated)	-1	-6	0	-5	4	-3
CCCOc1ccc(C2=CSC3=NCCN23)cc1	-14	-3	1	14	3	7
CCc1ccc(NC(=O)C2CCN(S(=O)(=O)c3ccc4c(c3)NC(=O)C(C)S4)CC2)cc1 (configuration not stated)	-3	10	10	34*	-16	-16
Cc1ccc(S(=O)(=O)N(CC(=O)Nc2ccc(Cl)cc2)C(=O)N2CCN(C)CC2)cc1	-2	-17	1	-5	9	4
CCC(c1nnnn1-c1ccc(OC)cc1)N1CCN(C/C=C/c2ccccc2)CC1 (configuration not stated)	-7	-18	6	14	-5	-17
